# Statin myotox sup – suppressors of statin myotoxicity in C2C12 myotubes, primary screen, cell-based, single point, plate reader | C2C12 myotubes + simvastatin, ATP luminescence, 48 h; scaled: DMSO 0, geranylgeraniol control 100 | rescue of ATP level, % at 7.49 µM | 330,000 tested, 0.78% active | AID 602340, 2012;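 active = mean ATP rescue above about 67%, or every replicate alone reaching that limit, limit read from the data, passing the limit was not always enough; inconclusive = no clear call, values can overlap the other calls; inactive = mean under the limit and some replicate under it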;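 note: myotubes were challenged with 10 µM simvastatin during compound exposure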
# DENV2 CPE rescue – inhibitors of DENV2 cytopathic effect, primary screen, cell-based, plate reader, single concentration; CPE inhibition, % at 9.99 µM; DENV2-infected cells, cytopathic effect rescue; AID 651640, 2012; 350,000 tested, 1.7% active; in the data active = CPE inhibition above about 20%, passing the limit was not always enough; inconclusive = no clear call, values can overlap the other calls; tested in BHK-21 cells;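 note: 0% = median of neutral control wells and 100% = median of positive control wells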
# E-selectin induc – E-selectin induction in HUVECs, primary screen, imaging, HUVEC, immunofluorescence imaging, single point | activation, % at 7.58 µM | P16581 | normalized: neutral wells 0, TNF-alpha wells 100 | 260,000 tested, 0.37% active;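 active = mean E-selectin-positive cell signal at least 10% of the positive control, reached in at least 60% of replicates, without over 20% cell loss; inconclusive = no rule given, readout overlaps actives, possibly toxicity-flagged; inactive = the rest, including those meeting only one limit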
# Target sequence (P16581 whole entry, looked up): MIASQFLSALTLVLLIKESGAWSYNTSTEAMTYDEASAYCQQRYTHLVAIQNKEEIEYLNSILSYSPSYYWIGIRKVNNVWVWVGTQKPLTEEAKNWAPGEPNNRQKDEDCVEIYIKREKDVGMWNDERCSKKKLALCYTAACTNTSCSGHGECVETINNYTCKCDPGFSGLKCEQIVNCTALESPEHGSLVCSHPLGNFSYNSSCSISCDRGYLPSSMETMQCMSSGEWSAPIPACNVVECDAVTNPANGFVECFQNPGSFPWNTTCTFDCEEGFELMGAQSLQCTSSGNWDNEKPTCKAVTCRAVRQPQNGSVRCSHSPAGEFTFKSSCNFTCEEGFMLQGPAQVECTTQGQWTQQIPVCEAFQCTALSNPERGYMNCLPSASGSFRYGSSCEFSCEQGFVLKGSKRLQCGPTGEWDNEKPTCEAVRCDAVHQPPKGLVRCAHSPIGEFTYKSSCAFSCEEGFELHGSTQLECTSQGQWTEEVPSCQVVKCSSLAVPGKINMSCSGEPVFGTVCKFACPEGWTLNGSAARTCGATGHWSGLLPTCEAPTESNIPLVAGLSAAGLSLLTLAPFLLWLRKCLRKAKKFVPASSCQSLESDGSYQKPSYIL
#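 Read-out: % PE-positive cells | Test system: HUVEC | Doses: One compound dose added by pin transfer | Buffer or medium: EGM-2 over gelatin coat | Signal: Immunofluorescence imaging | Benchmarks: TNF-alpha, DMSO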
# XiGFP reactiv – activators of inactive X chromosome reactivation, primary screen, imaging, XiGFP fibroblasts, GFP high-content imaging, set 2 | XiGFP mouse fibroblasts, % GFP-positive cells imaging, 3 d; cells co-treated with 5-aza-dC sensitizer; scaled so ellipticine positive control = 100% | activation, % at 7.58 µM | 360,000 tested, 0.055% active | AID 743238, 2013;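 active = mean normalized replicate activation at least 10% and every replicate at or above 10%; inconclusive = only one of the two criteria met; inactive = mean below 10% and not all replicates reach 10%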;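 note: 0% = median of on-plate neutral control wells and 100% = ellipticine 6 µM median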
#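 System: XiGFP fibroblasts, SV40-immortalized. Medium: DMEM plus 5-aza-dC sensitizer. Doses: single point. Timing: 3 d treatment, 15 min room-temperature fixation. Control set: ellipticine 6 µM.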
# FGF22 binding-1 – binders of human FGF22 protein, primary screen, FGF22 synaptogenesis inhibitor project, biophysical, thermal shift, single point; recombinant FGF22 thermal shift, SYPRO orange fluorescence; percent of sucrose octasulfate shift, DMSO zero; activity (Tm shift, normalised), % at 9.99 µM; 340,000 tested, 1.5% active; AID 651658, 2012;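 active = mean Tm shift, scaled 0 neutral to 100 positive control, at about 1.3% or above, every replicate too, limit read from the data; inconclusive = no clear call, values can overlap the other calls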
# PglD DTNB – C. jejuni PglD acetyltransferase inhibitors, primary screen, biochemical, DTNB colorimetric, single point; UDP-N-acetylbacillosamine N-acetyltransferase PglD (Campylobacter jejuni); purified PglD enzyme, DTNB colorimetric CoA detection; inhibition, % at 12.5 µM; 360,000 tested, 0.098% active; in the data active = inhibition above about 16%, passing the limit was not always enough; inconclusive = no clear call, values can overlap the other calls
# FGF22 binding-2 – binders of human FGF22 protein, dose response, FGF22 synaptogenesis inhibitor project, biophysical, thermal shift, cherry-pick retest; shares compounds with FGF22 binding-1; recombinant FGF22 thermal shift, SYPRO orange fluorescence; thermal shift activity, °C (ΔTm) at 38 µM; 1,000 tested, 2% active; AID 720646, 2013;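 active = fitted rise in melting shift crosses a set limit at or below the top valid dose tested; inconclusive = flat fit at mid-level activity, or a poor quality fit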
# TSA no protein – compound-only thermal shift signal without protein, dose response, artefact control for FGF22 binder project, biochemical, cherry-picked samples, RT-PCR instrument; shares compounds with FGF22 binding-1; compound-only SYPRO orange thermal shift counter-screen, no protein; AC50, µM (top dose mostly 38 µM); 1,000 tested, 2% active;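 active = rising signal whose fitted curve reaches the 0.54 level within the top valid dose, showing a melting point, actives reach about 13 µM in these data; inactive = the rest, including activity in the opposite direction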; note: value is where the raw curve crosses a fixed level and not half-maximal
# Numbers without * were called inactive; i = inactive; u = inconclusive; x = no result given; [ ] = another dose, or the depositor's remark. This is a sample that favours compounds with a hit; in the whole collection about 3.3% have one here.
SMILES,Statin myotox sup,DENV2 CPE rescue,E-selectin induc,XiGFP reactiv,FGF22 binding-1,PglD DTNB,FGF22 binding-2,TSA no protein
COc1cc(CCC(=O)OCC(=O)Nc2ccc(C)cc2Br)cc(OC)c1OC,4.7,-2.6,16.7,0.5,27.8*,-1.4,0.003,i
C[C@@H]1CN([C@H](C)CO)C(=O)c2cccc(NC(=O)C3CC3)c2O[C@@H]1CN(C)C(=O)Nc1ccc(F)cc1,-19.3,12.1,1.0,0.1,0.2,-1.8,x,x
N#Cc1cccc(NC(=O)c2ccc(S(=O)(=O)N3CCOCC3)cc2)c1,-2.8,1.5,0.3,-0.1,2.7*,-6.4,0.108,i
Cn1cccc1/C=N/NC(=O)Cc1cccc2ccccc12,x,-5.0,x,0.0,2.1*,x,0.066,i
COc1ccc2oc(C(=O)OCC(=O)N3CC(C)CC(C)C3)c(C)c2c1 (stereo not given),-4.6,14.2,1.1,-0.1,-0.7,x,x,x
COc1ccc(CCNC(=O)C(=O)c2c(C)[nH]c3ccccc23)cc1,7.2,-1.4,x,0.0,0.1,-1.7,x,x
O=C(N/N=C/c1c[nH]c2ccc(Br)cc12)c1ccc2c(c1)OCO2,x,7.3,3.1,0.5,2.5*,x,0.077,i
CC(=O)N1CC[C@@H]2[C@H]1c1cc(C#Cc3cccnc3)ccc1N[C@@H]2CO,-2.1,-10.3,1.2,0.0,0.0,-0.4,x,x
C[C@@H]1CN([C@@H](C)CO)C(=O)c2cc(NC(=O)CCCCCC(=O)Nc3ccccc3N)ccc2O[C@@H]1CN(C)CC1CCCCC1,x,-2.9,0.3,-0.1,0.1,x,x,x
CC(C)NC(=O)Nc1cccc2c1O[C@@H](CN(C)Cc1ccc(C(=O)Nc3ccccc3N)cc1)[C@@H](C)CN([C@H](C)CO)C2=O,x,-11.0,0.0,0.0,1.5*,x,0.165,i
C[C@H](NC(=O)C[C@H]1CC[C@H](NC(=O)CN2CCOCC2)[C@@H](CO)O1)c1ccccc1,3.1,u,-0.4,-0.2,0.0,-0.3,x,x
CCc1cccc(NS(=O)(=O)c2ccc3c(c2)NC(=O)CC(=O)N3)c1,-1.9,4.0,x,0.3,1.7*,-2.7,0.08,i
Cn1cnc(S(=O)(=O)N2CCCCN3[C@@H](CO)[C@@H](c4ccc(C#CC5CC5)cc4)[C@@H]3C2)c1,x,1.3,x,x,0.1,1.3,x,x
COc1cccc(-c2ccc3n(c2=O)C[C@H]2[C@H](CO)[C@@H](C(=O)N(C)C)[C@@H]3N2Cc2cncnc2)c1,-8.8,16.6,0.1,0.1,-0.1,0.9,x,x
COc1ccc(-n2nnnc2/C=C\Nc2ccc(C)cc2)cc1,0.2,-7.9,x,-0.1,24.7*,-2.1,0.094,i
Cc1ccc(S(=O)(=O)N[C@H]2CC[C@@H](CCNC(=O)Nc3ccc(Cl)cc3)O[C@@H]2CO)cc1,-5.7,-1.1,-0.2,-0.8,0.7,1.5,x,x
CCOC(=O)c1c[nH]n2c(=O)cc(C)nc12,x,-3.9,0.1,0.0,-0.1,6.3,x,x

# Compound activity deposited in PubChem by Broad Institute.
